The source made the active and inactive calls. No cut-off for these calls is given here.

A short description of series [1]: Cytotoxicity against human NCI-H1299 cells assessed as decrease in cell viability after 48 hrs by Alamar blue assay. In kind it is functional, cell-based. To be noted: NCI-H1299, 48 h.
The subject of series [2] is NCI-H1299. In words: Induction of apoptosis in human NCI-H1299 cells assessed as apoptotic cells at 15 uM after 48 hrs by annexin V-phycoerythrin/7-AAD staining based flow cytometry (reference value: 4%). In kind it is functional. (In general: In flow cytometry, cells or beads pass a laser one at a time.)
Series [3] is described as follows: Cytotoxicity against human NCI-H2009 cells assessed as decrease in cell viability after 48 hrs by Alamar blue assay. In kind it is functional, cell-based. To be noted: NCI-H2009, 48 h. A general note: Alamar Blue is a resazurin reagent that responds to reducing activity.
Series [4] can be described thus: Cytotoxicity against human NCI-H1993 cells assessed as decrease in cell viability after 48 hrs by Alamar blue assay. In kind it is functional, cell-based. To be noted: NCI-H1993, 48 h.
Series [5] is described as follows: Cytotoxicity against human NCI-H441 cells assessed as decrease in cell viability after 48 hrs by Alamar blue assay. In kind it is functional, cell-based. As to conditions: NCI-H441, 48 h.
Series [6] is described as follows: Cytotoxicity against human A549 cells assessed as decrease in cell viability after 48 hrs by Alamar blue assay. To be noted: A549, 48 h. In kind it is functional, cell-based.
Series [7] is described as follows: Cytotoxicity against human NCI-H1373 cells assessed as decrease in cell viability after 48 hrs by Alamar blue assay. In kind it is functional, cell-based. To be noted: NCI-H1373, 48 h.
The test system of series [8] is NCI-H1299. In words: Induction of autophagy in human NCI-H1299 cells transfected with GFP-LC3 assessed as increase in LC3-2 level at 20 uM after 24 hr by DAPI staining based immunofluorescence assay. In kind it is functional, cell-based. The essentials: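 H1299 cells transiently transfected with GFP-LC3, then treated 24 hrs with compound (3–20 μM) or DMSO. GFP-LC3 puncta were imaged by confocal microscopy and counted per cell; n=30 cells, s.d.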

A short description of series [9]: Drug localization in lysosomes of human NCI-H1299 cells at 20 uM after 1 hr by mitotracker green FM/lysotracker red DND-99 staining based confocal microscopy. In kind it is ADME, cell-based, Lysosome. To be noted: nci-h1299, 1 h. The essentials: (§1)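 Live H1299 cells exposed to compound for 1 hr, then co-stained with MitoTracker Green FM (mitochondria) and LysoTracker Red DND-99 (lysosomes). Localization was read by live confocal microscopy using the β-carboline's intrinsic fluorescence (Ex/Em 358/461 nm), compared against the organelle stains.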

A short description of series [10]: Cytotoxicity against human IMR90 cells assessed as decrease in cell viability after 48 hrs by Alamar blue assay. In kind it is toxicity, cell-based, IMR-90.
The test system of series [11] is NCI-H1299. In words: Induction of autophagy in human NCI-H1299 cells assessed as increase in p62/SQSTM1 level at 3 to 10 uM after 24 hr by Western blot analysis. In kind it is functional, cell-based. The essentials: (§2)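 H1299 cells incubated 24 hrs with compound (3, 5, 10 or 20 μM) or DMSO. LC3 (LC3II band) and p62/SQSTM1 were detected by western blot.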
Series [12] can be described thus: Drug localization in lysosomes of human NCI-H1299 cells at 10 uM after 1 hr by mitotracker green FM/lysotracker red DND-99 staining based confocal microscopy. In kind it is ADME, cell-based, Lysosome. To be noted: nci-h1299, 1 h. The essentials: as §1
Series [13] has as its system NCI-H1299. In words: Induction of apoptosis in human NCI-H1299 cells assessed as increase in cleaved PARP level at 3 to 10 uM after 24 hrs by Western blot analysis. In kind it is functional, cell-based. The essentials:
(§3)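 H1299 cells treated 24 hrs with compound (3, 5, 10 or 20 μM) or DMSO. Lysates were probed by western blot for apoptotic markers: cleaved caspase 3, cleaved lamin A and cleaved PARP.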

A short description of series [14]: Upregulation of PUMA expression in human NCI-H1299 cells assessed as after 24 hrs by Western blot analysis. In kind it is functional, cell-based. The essentials: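 PUMA protein measured by western blot in H1299 cells after 24 hrs with compound (3, 5, 10 or 20 μM) or DMSO.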
A general note: A western blot detects proteins with antibodies after separation by electrophoresis.

In series [15] the test system is NCI-H1299. In words: Induction of apoptosis in human NCI-H1299 cells assessed as increase in cleaved lamin A level at 3 to 10 uM after 24 hrs by Western blot analysis. In kind it is functional, cell-based. The essentials:
as §3

For series [16], the system named is NCI-H1299. The experiment in a line: Induction of autophagy in human NCI-H1299 cells assessed as increase in LC3-2 level after 24 hr by Western blot analysis. In kind it is functional, cell-based. The essentials: as §2
Series [17] has as its system NCI-H1299. In words: Induction of autophagy in human NCI-H1299 cells transfected with GFP-LC3 assessed as increase in LC3-2 level at 3 to 10 uM after 24 hr by DAPI staining based immunofluorescence assay. In kind it is functional, cell-based.
The test system of series [18] is NCI-H1299. In words: Induction of apoptosis in human NCI-H1299 cells assessed as increase in cleaved caspase 3 level after 24 hrs by immunofluorescence based confocal microscopy. In kind it is functional, cell-based. The essentials:
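H1299 cells treated 24 hrs with compound (5 or 20 μM) or DMSO, then immunostained for active caspase 3 and imaged by confocal microscopy. Apoptotic fraction was calculated as cells expressing active caspase over total cells; n=3, s.d.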

Series [19] deals with NCI-H1299. In words: Induction of apoptosis in human NCI-H1299 cells assessed as apoptotic cells at 3 uM after 48 hrs by annexin V-phycoerythrin/7-AAD staining based flow cytometry (reference value: 4%). In kind it is functional.
Series [20] has as its system NCI-H1299. In words: Induction of apoptosis in human NCI-H1299 cells assessed as increase in cleaved caspase 3 level after 24 hrs by Western blot analysis. In kind it is functional, cell-based. The essentials:
as §3

Usually IC50 stands for the concentration that inhibits the measured activity by half. Consider `CN(CCN)CCNCc1nccc2c1[nH]c1ccccc12`, for which the IC50 in series [1] amounted to 15100 nM; in series [3], 8900 nM; in [4] it was 9.3 µM; in series [5], 4300 nM; in [6] it was 20500 nM; in [7] it was 13.2 µM. For the same molecule, the Activity in [2] stood at 11%. Also, the outcome in series [8] was Active. Further, the Drug uptake entry in series [9] is on record as “Active”. Also, in series [10], the IC50 at 48 h worked out at 12.9 µM.
On to `CN(CCNCc1nccc2c1[nH]c1ccccc12)CCNCc1nccc2c1[nH]c1ccccc12`, for which the half-maximal inhibitory concentration (IC50) amounted to 1600 nM in [1]; 1400 nM in [3]; 1.2 µM in series [4]; 700 nM in [5]; 2900 nM in [6]; 3.3 µM in series [7]. Also, the outcome in [11], in [13], in series [15] and in [17] was Active. The Drug uptake result in series [12] is recorded as “Active”. Besides, the Activity result is “Dose-dependent effect” in [14]; “Dose-dependent effect” in [16]; “Dose-dependent effect” in series [18]; 97% in [19]; “Dose-dependent effect” in series [20]. In [10], the half-maximal inhibitory concentration (IC50) at 48 h was determined as 5.6 µM.
As to `O[C@]12C=C(c3nccc4c3[nH]c3ccccc34)[C@@H]3CCN(CCCC/C=C\CC1)C[C@@]31C[C@@H]3/C=C\CCCCN3[C@H]12` [MANZAMINE A], the concentration for half-maximal inhibition (IC50) in [1] was 1500 nM; in series [3], 1600 nM; in [4], 3.9 µM; in [5], 1100 nM; in series [6] it was 2300 nM; in [7], 2.1 µM. Also, the outcome in series [17] was Active. In addition, the concentration for half-maximal inhibition (IC50) at 48 h in [10] is 6.8 µM.

Values taken from ChEMBL document CHEMBL3853347, “PUMA-dependent apoptosis in NSCLC cancer cells by a dimeric β-carboline” (Bioorg Med Chem Lett, 2016).
